Laboratory results: ChEMBL document CHEMBL1138360, “Hypoxia-selective 3-alkyl 1,2,4-benzotriazine 1,4-dioxides: the influence of hydrogen bond donors on extravascular transport and antitumor activity” (J Med Chem, 2007)

Tests used:
SiHa [1] = experiment: Ratio of IC50 for SiHa cells in aerobic condition to IC50 for SiHa cells in hypoxic condition after 4 hrs; format: functional, Homo sapiens
Method in brief: (§1)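 Aerobic and anoxic (H2/Pd chamber) IC50s measured in the same experiment after 4 h exposure, HT29 or SiHa cells. Ratio computed as aerobic IC50/anoxic IC50.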

HT-29 [2] = experiment: Cytotoxicity against HT29 cells under hypoxic condition after 4 hrs; format: functional, cell-based; conditions: Homo sapiens, HT-29, 4 h
Method in brief: (§2)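 HT29 or SiHa cells exposed to drug for 4 h in 96-well plates under anoxia (H2/Pd anaerobic chamber). IC50 determined.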

HT-29 [3] = experiment: Drug penetration in anoxic HT29 cells assessed as penetration half distance; format: ADME, cell-based; conditions: human
HT-29 [4] = experiment: Ratio of IC50 for HT29 cells in aerobic condition to IC50 for HT29 cells in hypoxic condition after 4 hrs; format: functional, Homo sapiens; method in brief: as §1
HT-29 [5] = experiment: Cell viability in anoxic HT29 cells assessed as drug level providing 10% surviving fraction by clonogenic assay; format: cell-based; conditions: human
SiHa [6] = experiment: Cytotoxicity against SiHa cells under hypoxic condition after 4 hrs; format: functional, cell-based; conditions: Homo sapiens; method in brief: as §2
[7] = Cmax in CD1 mouse plasma at 421 umol/kg, ip; format: ADME, organism-based; set-up: dose 421 umol/kg, route intraperitoneal
Method in brief: (§3)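 Single i.p. dose to homozygous nude CD-1 Foxn1nu mice, at 75 or 100% of MTD (MTD set by 1.33-fold dose steps; highest dose without death, >15% weight loss or severe morbidity in any of six mice). Total drug measured in plasma by HPLC. AUC, Cmax and terminal t½ derived noncompartmentally. Measured levels taken as free drug.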

HT-29 [8] = experiment: Antitumor activity against HT29 tumor inoculated in CD1 nude mouse at 421 umol/kg, ip administered 5 mins after gamma irradiation by excision assay relative to radiation alone; format: functional, Homo sapiens
Method in brief: (§4)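 HT29 xenografts in nude CD-1 mice received 20 Gy γ radiation, then a single i.p. drug dose 5 min later, at 100% or 75% of MTD. Tumors excised 18 h afterwards, dissociated to single cells and plated for clonogens/g tumor. Hypoxic cell kill = log(clonogens/g, radiation only) − log(clonogens/g, radiation + drug).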

[9] = Terminal half life in CD1 mouse plasma at 421 umol/kg, ip; format: ADME, organism-based; method in brief: as §3
[10] = Toxicity in ip dosed CD1 mouse; format: organism-based; conditions: in vivo
Method in brief: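 Single i.p. doses given to homozygous nude CD-1 Foxn1nu mice, with the vehicle formulated per compound. Doses escalated in 1.33-fold increments. MTD was defined as the highest dose causing no mortality, no body weight loss >15% and no other severe morbidity in any of six mice.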

[11] = AUC (0 to infinity) in CD1 mouse plasma at 421 umol/kg, ip; format: ADME, organism-based; set-up: dose 421 umol/kg, time infinity, route intraperitoneal; method in brief: as §3
HT-29 [12] = experiment: Antitumor activity against HT29 tumor inoculated in CD1 nude mouse at 421 umol/kg, ip relative to control; format: functional, Homo sapiens
HT-29 [13] = experiment: Diffusion coefficient, D in aerobic HT29 multicellular layers; format: ADME, cell-based; conditions: human
Method in brief: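 Drug flux measured through HT29 multicellular layers on Teflon support membranes under 95% O2 at 37 °C, 50 µM initial donor concentration. Donor and receiver levels fitted with a diffusion model. Layer thickness estimated from flux of internal standard urea.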

[14] = Cmax in CD1 mouse plasma at 562 umol/kg, ip; format: ADME, organism-based; set-up: dose 562 umol/kg, route intraperitoneal; method in brief: as §3
[15] = AUC (0 to infinity) in CD1 mouse plasma at 562 umol/kg, ip; format: ADME, organism-based; set-up: dose 562 umol/kg, time infinity, route intraperitoneal; method in brief: as §3
HT-29 [16] = experiment: Antitumor activity against HT29 tumor inoculated in CD1 nude mouse at 562 umol/kg, ip administered 5 mins after gamma irradiation by excision assay relative to radiation alone; format: functional, Homo sapiens; method in brief: as §4
[17] = Solubility in culture medium in presence of 5% fetal calf serum; format: physicochemical; conditions: culture medium with 5% fetal calf serum
Method in brief: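 Solubility determined at 22 °C in culture medium containing 5% fetal calf serum.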

Penetration half distance (HT-29 [3]) [µm] | solubility [17] [mM] | SMILES | Ratio IC50 (SiHa [1]) | IC50 (HT-29 [2]) [µM] | Ratio IC50 (HT-29 [4]) | Activity (HT-29 [5]) [µM·h] | IC50 (SiHa [6]) [µM] | also measured
34 |  | CCc1n[n+]([O-])c2cc(OCCN(C)C)ccc2[n+]1[O-] | 128 | 0.7 | 105 | 1.8 | 0.5 | 
34 |  | CCc1n[n+]([O-])c2ccc(OCCO)cc2[n+]1[O-] | 203 | 14.4 | 54 | 97.3 | 7.9 | 
34 |  | CCc1n[n+]([O-])c2ccc(OCCCO)cc2[n+]1[O-] | 105 | 17 | 54 | 108.9 | 8.6 | 
34 |  | CCc1n[n+]([O-])c2cc(OCCOC)ccc2[n+]1[O-] | 116 | 4.7 | 69 | 40.7 | 1.8 | 
34 |  | Cc1n[n+]([O-])c2ccccc2[n+]1[O-] | 57 | 4.1 | 67 | 25.3 | 3 | D (HT-29 [13]): 19.15 10^-7cm2/sec
34 |  | [O-][n+]1nc(CCO)[n+]([O-])c2ccccc21 | 526 | 3.7 | 153 | 18.1 | 1.7 | D (HT-29 [13]): 4.41 10^-7cm2/sec
34 |  | COCCCc1n[n+]([O-])c2ccccc2[n+]1[O-] | 272 | 6.9 | 86 | 26.7 | 2.4 | D (HT-29 [13]): 21.3 10^-7cm2/sec
34 |  | [O-][n+]1nc(-c2ccccc2)[n+]([O-])c2ccccc21 | 1 | 4.4 | 2 |  | 2.2 | 
34 |  | [O-][n+]1nc(CCN2CCOCC2)[n+]([O-])c2ccccc21 | 225 | 3.8 | 107 | 10 | 2.2 | 
34 |  | [O-][n+]1nc(CCCN2CCOCC2)[n+]([O-])c2ccccc21 | 132 | 2.2 | 91 | 3.2 | 1 | D (HT-29 [13]): 7.47 10^-7cm2/sec
34 |  | CN(C)CCCc1n[n+]([O-])c2ccccc2[n+]1[O-] | 58 | 0.39 | 71 | 2.1 | 0.2 | 
34 |  | CCc1n[n+]([O-])c2ccc(C)cc2[n+]1[O-] | 214 | 11.4 | 63 | 52.4 | 3.6 | 
34 |  | COCCc1n[n+]([O-])c2ccc(C)cc2[n+]1[O-] | 150 | 6.6 | 63 | 57.9 | 1.9 | D (HT-29 [13]): 17.34 10^-7cm2/sec
34 |  | [O-][n+]1nc(CCCN2CCCCC2)[n+]([O-])c2ccccc21 | 55 | 1 | 36 | 1.5 | 0.6 | D (HT-29 [13]): 6.5 10^-7cm2/sec
34 |  | Cc1ccc2c(c1)[n+]([O-])c(CCO)n[n+]2[O-] | 208 | 4.3 | 82 | 22.2 | 1.2 | 
34 |  | CCc1n[n+]([O-])c2ccc(OCCOC)cc2[n+]1[O-] | 70 | 17.9 | 120 | 213.2 | 14.2 | 
34 |  | [O-][n+]1nc(CCCO)[n+]([O-])c2ccccc21 | 85 | 3.7 | 110 | 30.2 | 3.1 | D (HT-29 [13]): 4.94 10^-7cm2/sec
34 |  | COc1n[n+]([O-])c2ccccc2[n+]1[O-] | 4 | 3.1 | 1 |  | 1.1 | 
34 |  | CCc1n[n+]([O-])c2cc(OCCCO)ccc2[n+]1[O-] | 161 | 6.9 | 146 | 31.6 | 2.7 | 

Penetration half distance (HT-29 [3]) [µm] | solubility [17] [mM] | SMILES | Ratio IC50 (SiHa [1]) | IC50 (HT-29 [2]) [µM] | Ratio IC50 (HT-29 [4]) | Activity (HT-29 [5]) [µM·h] | IC50 (SiHa [6]) [µM] | also measured
 | > 46 | Cl.[O-][n+]1nc(CCCN2CCOCC2)[n+]([O-])c2ccccc21 |  |  |  |  |  | 
 | 7 | Cc1ccc2c(c1)[n+]([O-])c(CCO)n[n+]2[O-].Cl |  |  |  |  |  | 
 | > 51 | CCc1n[n+]([O-])c2cc(OCCN(C)C)ccc2[n+]1[O-].Cl |  |  |  |  |  | 
 | 10 | CCc1n[n+]([O-])c2ccc(OCCCO)cc2[n+]1[O-].Cl |  |  |  |  |  | 
 | 2 | CCc1n[n+]([O-])c2cc(OCCOC)ccc2[n+]1[O-].Cl |  |  |  |  |  | 
 | 50 | Cl.[O-][n+]1nc(CCCO)[n+]([O-])c2ccccc21 |  |  |  |  |  | 
 | 17 | CCc1n[n+]([O-])c2cc(OCCCO)ccc2[n+]1[O-].Cl |  |  |  |  |  | 
 | 0.3 | Cl.[O-][n+]1nc(-c2ccccc2)[n+]([O-])c2ccccc21 |  |  |  |  |  | 
 | 23 | COc1n[n+]([O-])c2ccccc2[n+]1[O-].Cl |  |  |  |  |  | 
 | 42 | Cl.[O-][n+]1nc(CCN2CCOCC2)[n+]([O-])c2ccccc21 |  |  |  |  |  | 
 | 21 | CCc1n[n+]([O-])c2ccc(OCCO)cc2[n+]1[O-].Cl |  |  |  |  |  | 
 | 3 | CCc1n[n+]([O-])c2ccc(OCCOC)cc2[n+]1[O-].Cl |  |  |  |  |  | 
 | 3 | COCCc1n[n+]([O-])c2ccc(C)cc2[n+]1[O-].Cl |  |  |  |  |  | 
 | 21 | COCCCc1n[n+]([O-])c2ccccc2[n+]1[O-].Cl |  |  |  |  |  | 
 | 28 | Cc1n[n+]([O-])c2ccccc2[n+]1[O-].Cl |  |  |  |  |  | 
 | 34 | Cl.[O-][n+]1nc(CCO)[n+]([O-])c2ccccc21 |  |  |  |  |  | 
 | 51 | CN(C)CCCc1n[n+]([O-])c2ccccc2[n+]1[O-].Cl |  |  |  |  |  | 
 | 4 | CCc1n[n+]([O-])c2ccc(C)cc2[n+]1[O-].Cl |  |  |  |  |  | 
 | 43 | Cl.[O-][n+]1nc(CCCN2CCCCC2)[n+]([O-])c2ccccc21 |  |  |  |  |  | 

SMILES | Penetration half distance (HT-29 [3]) [µm] | solubility [17] [mM] | Ratio IC50 (SiHa [1]) | IC50 (HT-29 [2]) [µM] | Ratio IC50 (HT-29 [4]) | Activity (HT-29 [5]) [µM·h] | IC50 (SiHa [6]) [µM] | also measured
CCc1n[n+]([O-])c2ccc(OCCN(C)C)cc2[n+]1[O-] | 34 |  | 374 | 1.3 | 307 | 5.1 | 0.8 | Cmax [7]: 55.5 µM; Activity (HT-29 [8]): 0.88%; half-life [9]: 32.2 min; MTD [10]: 562 µmol/kg; AUC(0-inf) [11]: 55.7 µM·h; Activity (HT-29 [12]): 0.23%
CCc1n[n+]([O-])c2ccc(OC)cc2[n+]1[O-] | 34 |  | 175 | 16.8 | 73 | 69.9 | 6.8 | Cmax [14]: 71.5 µM; AUC(0-inf) [15]: 138 µM·h; Activity (HT-29 [16]): 0.76%; MTD [10]: 750 µmol/kg
COCCc1n[n+]([O-])c2ccccc2[n+]1[O-] | 34 |  | 61 | 3.5 | 49 | 21.3 | 1.6 | Cmax [7]: 176 µM; Activity (HT-29 [8]): 0.8%; half-life [9]: 18 min; MTD [10]: 421 µmol/kg; AUC(0-inf) [11]: 113 µM·h; D (HT-29 [13]): 20.89 10^-7cm2/sec; Activity (HT-29 [12]): 0.3%
CCc1n[n+]([O-])c2ccc(OC)cc2[n+]1[O-].Cl |  | 3 |  |  |  |  |  | 
CCc1n[n+]([O-])c2ccc(OCCN(C)C)cc2[n+]1[O-].Cl |  | > 49 |  |  |  |  |  | 
CCc1n[n+]([O-])c2ccccc2[n+]1[O-].Cl |  | 15 |  |  |  |  |  | 
COCCc1n[n+]([O-])c2ccccc2[n+]1[O-].Cl |  | > 21 |  |  |  |  |  | 
CCc1n[n+]([O-])c2ccc(OCCN3CCCCC3)cc2[n+]1[O-].Cl |  | > 48 |  |  |  |  |  | 
CCc1n[n+]([O-])c2cc(OCCCN3CCOCC3)ccc2[n+]1[O-].Cl |  | > 48 |  |  |  |  |  | 
CCc1n[n+]([O-])c2ccc(OCCCN3CCOCC3)cc2[n+]1[O-].Cl |  | > 47 |  |  |  |  |  | 
